Shown are actives, neighbours in structure and some others; about 3.9% of the full set was active somewhere.
TIM10 inh: growth inhibitors of isogenic TIM10 control yeast, primary screen, counter-screen for tim10-1 yeast inhibitor project, luminescence, uHTS | S. cerevisiae TIM10 strain growth, BacTiter-Glo luminescence, 24 h | inhibition, % at 10 µM | 1.4% of 330,000 active | AID 463195, 2010;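 active means inhibition of 40% or more at the single tested concentration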;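 further: wild-type TIM10 isogenic control strain grown at permissive 25 °C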
UPR XBP1 act: activators of adaptive XBP1 UPR arm, primary screen, cell-based, CHO-XBP1 luciferase reporter, luminescence, uHTS; AID 463104, 2010; IRE1-XBP1 UPR activation; percent of tunicamycin response, DMSO as zero; 0.33% of 330,000 active; activation, % at 20 µM;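 active means versus positive control, 20 µM dose yields 30% or more activation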;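 further: 100% = tunicamycin at 10 µg/mL and 0% = DMSO only wells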
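Test system: CHO-XBP1 luciferase reporter cells | Buffer or medium: Serum-containing F12 medium, 10% FBS | Schedule: 6 h compound exposure at 37 °C, 5% CO2 | Detection: Steady-Glo luciferase glow luminescence, 10 min after reagent addition | Read-out basis: Activation, % of tunicamycin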
tim10-1 inh: growth inhibitors of tim10-1 mutant yeast, primary screen, luminescence, uHTS | S. cerevisiae tim10-1 ts strain growth, BacTiter-Glo, 24 h | inhibition, % at 20 µM | 2.2% of 330,000 active;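 active means inhibition of at least 40%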;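 further: mutant grown at 25 °C; 0% = DMSO wells with yeast and 100% = wells holding no yeast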
tim23-1 inh: growth inhibitors of tim23-1 mutant yeast, primary screen, luminescence, uHTS | 1.3% of 330,000 active | inhibition, % at 20 µM | S. cerevisiae tim23-1 growth, BacTiter-Glo luminescence, 24 h;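 active means growth inhibition of the mutant yeast at or above 50%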;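 further: temperature-sensitive mutant grown at 25 °C; plate controls were DMSO-treated mutant yeast for no effect and medium wells lacking yeast for full effect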
UPR CHOP act: activators of apoptotic CHOP UPR arm, primary screen, cell-based, CHO-CHOP luciferase reporter, luminescence, uHTS. UPR activation; percent of tunicamycin response over DMSO baseline. activation, % at 10 µM. 0.34% of 330,000 active;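 active means at 10 µM dose, activation of 40% or more, normalized to positive control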;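 further: 100% = tunicamycin at 10 µg/mL and 0% = DMSO alone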
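Assay system: CHO cells with stable CHOP pathway luciferase reporter; Buffer or medium: F12 plus 10% serum; Times: 16-18 h cell attachment, then 6 h compound exposure, 37 °C; Signal: luciferase luminescence; Read-out basis: percent activation relative to tunicamycin control; Control set: tunicamycin high control, DMSO low control.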
tim10-1 conf: growth inhibitors of tim10-1 mutant yeast, confirmation, single concentration, luminescence, S. cerevisiae; shares compounds with tim10-1 inh; S. cerevisiae tim10-1 ts strain growth, BacTiter-Glo, 24 h; inhibition, % at 20 µM; 56% of 7,400 active;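 active means inhibition of yeast growth at or above a set limit in either of two repeat tests at 20 µM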;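 further: tim10-1 mutant grown at permissive 25 °C to find synthetic lethal compounds; 0% = DMSO yeast wells and 100% = medium wells without yeast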
TIM10 conf: growth inhibitors of wild-type TIM10 yeast, confirmation, counter-screen for tim10-1 synthetic lethality project, single concentration, luminescence, S. cerevisiae; shares compounds with TIM10 inh; S. cerevisiae tim10 strain growth, BacTiter-Glo luminescence, 24 h; inhibition, % at 10 µM; 63% of 4,600 active;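 active means inhibition of yeast growth at or above a set limit in either of two replicates at 10 µM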;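 further: this counterscreen used the strain with wild-type TIM10; 0% = yeast with DMSO and 100% = medium wells lacking yeast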
* hit, by the source's call; x = not tested or not shown.

SMILES | TIM10 inh | UPR XBP1 act | tim10-1 inh | tim23-1 inh | UPR CHOP act | tim10-1 conf | TIM10 conf
Cc1ccc(NC(=O)c2cc3c(s2)CCCC3)cc1S(=O)(=O)Nc1ccccc1Cl | 15 | 2 | 27 | 35 | 1 | x | x
COc1ccc(/C=C2\N=C(C(C)(C)C)OC2=O)c(OC)c1 | 14 | -4 | 36 | 22 | 2 | x | x
O=C(NCc1ccccc1)c1cccc(COc2cccc(Cl)c2)c1 | 43* | 0 | 45* | 24 | 1 | 40* | 34*
COCCCNC(=O)c1ccc2c3c(onc13)-c1ccccc1C2=O | 43* | -1 | 53* | 44 | 28 | 42* | 41*
CC(=O)c1cccc(NC(=O)Nc2nc(C)cc(C)n2)c1 | 10 | 0 | 23 | 7 | 6 | x | x
CCOC(=O)c1sc(=NC(=O)c2ccccc2Br)n(C)c1C | 5 | 3 | 2 | 11 | 7 | x | x
O=C(C[n+]1cn(C(F)F)c2ccccc21)c1ccc(OC(F)F)cc1 | 53* | 3 | 56* | 49 | -1 | 47* | 39*
CCC(C)c1ccc(S(=O)(=O)N2CCN3CCCC3C2)cc1 (stereo not drawn) | -4 | -1 | 8 | 16 | 3 | x | x
COc1cccc(C(=O)Nc2cccc(-c3nc4ncccc4o3)c2C)c1 | 17 | 2 | 2 | 0 | -2 | x | x
CCNC(=S)N/N=C(\C)c1ccc2ccccc2c1OC(F)F | 56* | -1 | 47* | 32 | 0 | -1 | 41*
CSCC[C@H](NC(=O)[C@H]1CC[C@H](CNC(=O)[C@@H](N)Cc2ccccc2)CC1)C(=O)O | 4 | -2 | 6 | 12 | 1 | x | x
O=C(NN=C1c2ccccc2-c2ccccc21)c1ccccn1 | 48* | 8 | 41* | 20 | 7 | 25 | 39*
Cc1cccc(-c2nnc3sc(-c4ccccc4C)nn23)c1 | 41* | 2 | 55* | 33 | 2 | 66* | 44*
N/C(=N\OC(=O)CC1CCCCC1)c1cccc([N+](=O)[O-])c1 | 46* | 6 | 56* | 38 | 2 | 65* | 36*
CC(C)=CCC/C(C)=C/CC/C(C)=C/CC/C(C)=C/CC1=C(C)C(=O)c2ccccc2C1=O | 16 | -4 | 26 | 32 | 0 | x | x
Cc1cc(N2CCN(C(=O)c3ccco3)CC2)c2ccccc2n1 | -5 | 1 | -5 | 11 | 1 | x | x
Cc1cc(-c2nnc(SCC(=O)Nc3ccc(F)cc3F)n2N)n[nH]1 | -1 | 2 | 13 | 11 | 1 | x | x
COc1ccc(NC(=O)Nc2cccc3c2O[C@H](CN(C)C(=O)Nc2ccc4c(c2)OCO4)[C@@H](C)CN([C@H](C)CO)C3=O)cc1 | -7 | -4 | -9 | -1 | 2 | x | x
CNC[C@@H]1Oc2ccc(NS(=O)(=O)c3ccc(OC)cc3)cc2CC(=O)N([C@H](C)CO)C[C@@H]1C | 1 | 0 | -8 | -2 | 1 | x | x
O=C(NC(=S)Nc1nc2c(s1)CSc1ccccc1-2)c1ccccc1 | 44* | 12 | 48* | 45 | 0 | 19 | 30*
O=C(Nc1nnc(CC2=CCCCC2)s1)c1cccs1 | 72* | 3 | 47* | 30 | 4 | 42* | -27
Cc1cc(C)c(S(=O)(=O)ON2C(=O)c3ccccc3C2=O)cc1C | 45* | 2 | 71* | 14 | 0 | 60* | 74*
COc1cc(C(=O)OCC(=O)c2cc(C)n(C)c2C)cc(OC)c1OC | 45* | -1 | 42* | 38 | 3 | 32 | 8
NC(=S)N=Nc1c(O)[nH]c2ccccc12 | 8 | -2 | 5 | 3 | 3 | x | x
CN=C(Nc1ccc(Br)cc1)SC1CC(=O)N(c2ccc(OC)cc2)C1=O (stereo not drawn) | 45* | 1 | 41* | 18 | 0 | 22 | 27
SMILES | TIM10 inh | UPR XBP1 act | tim10-1 inh | tim23-1 inh | UPR CHOP act | tim10-1 conf | TIM10 conf
CC(C)(C)NC(=O)CN(C(=O)c1snc(C(=O)NC2CCCCC2)c1N)c1ccc(F)cc1 | 7 | 6 | 11 | -4 | 2 | x | x
Cc1ccc(NC(=O)Cn2sc3nc(C)cc(C)c3c2=O)c(Cl)c1 | 81* | -4 | 86* | 15 | 2 | 92* | 96*
Cc1cc(C)c2c(-n3cccc3)c(C(=O)NNS(=O)(=O)c3ccc(Br)cc3)sc2n1 | 41* | 1 | 41* | 49 | 0 | 44* | 21
CC(C)NC(=S)N/N=C/c1ccc(C(C)(C)C)cc1 | 44* | 1 | 41* | 37 | 2 | 8 | 45*
O=c1cnc2ccccc2n1Cc1ccccc1C(F)(F)F | 3 | -1 | -7 | 10 | 1 | x | x
COC(=O)CN1C(=O)N/C(=C/c2ccc(OC)cc2)C1=O | 0 | 0 | 4 | 3 | 1 | x | x
CC(C#Cc1ccc2c(c1)COc1c3ccccc3nn1-2)OC(C)(C)C (stereo not drawn) | -7 | 4 | 21 | 1 | 4 | x | x
CCCN(CCC)C1CC(=O)N(Cc2ccccc2)C1=O (stereo not drawn) | 42* | -3 | 53* | 34 | 0 | 47* | 39*
Cc1ccc(OCC(=O)N/N=C/c2ccco2)cc1 | -15 | 2 | -24 | 19 | -2 | x | x
Cc1cccc(C(=O)Nc2cccc(Br)c2)c1[N+](=O)[O-] | 65* | 2 | 58* | 43 | 3 | 54* | 50*
CCCCNC(=O)/C(C#N)=C/c1cccnc1 | 50* | 1 | 44* | 50 | 1 | 35* | 39*
CCOc1cccc(CNc2ccc(O)cc2)c1OCc1ccccc1Cl | 28 | 4 | 29 | 49 | -1 | x | x
Cc1cc(C)c(S(=O)(=O)N(CC(=O)N2CCCC2)C2CCCCC2)c(C)c1 | 43* | -1 | 40* | 48 | 1 | 23 | 14
CCCNC(=O)c1nn2c(C(F)(F)F)cc(-c3ccccc3)nc2c1Cl | -4 | -1 | 10 | 6 | -1 | x | x
O=c1cc(-c2ccccc2)n(S(=O)(=O)c2ccc3ccccc3c2)o1 | 64* | -1 | 42* | 21 | 0 | 37* | 44*
